pEC50, pIC50: −log10 of the molar value. Converted amounts (≈) assume the structure as drawn. The source made the active and inactive calls. The calls are words filed in the database; no cut-off is given here.
Legend:
NIH3T3 = assay: Cytotoxicity against mouse NIH/3T3 cells after 48 hrs by SRB assay; type: cell-based; conditions: NIH3T3, 48 h
Bacillus cereus = assay: Antibacterial activity against Bacillus cereus after 24 hrs by agar dilution method; type: functional
[1] = test system: Staphylococcus epidermidis; assay: Antibacterial activity against Staphylococcus albus after 24 hrs by agar dilution method; type: functional
Staphylococcus aureus = assay: Antibacterial activity against Staphylococcus aureus after 24 hrs by agar dilution method; type: functional
Pseudomonas aeruginosa = assay: Antibacterial activity against Pseudomonas aeruginosa after 24 hrs by agar dilution method; type: functional
Escherichia coli = assay: Antibacterial activity against Escherichia coli after 24 hrs by agar dilution method; type: functional
[2] = test system: Radical scavenging activity; assay: Antioxidant activity assessed as DPPH radical scavenging activity after 30 mins by spectrophotometric analysis; type: functional
Method in brief: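 DPPH radical bleaching followed as loss of absorbance at 517 nm; IC50 derived; mean ± SD, n = 3.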

[3] = Antioxidant activity assessed as hydroxyl radical scavenging activity after 1 hr by spectrophotometric analysis; type: functional
[4] = Antioxidant activity assessed as superoxide radical anion scavenging activity by spectrophotometric analysis; type: functional
[5] = Antioxidant activity assessed as ferric ion reducing ability after 20 mins by spectrophotometric analysis; type: functional
[6] = Antioxidant activity assessed as ferric ion reducing ability at 1 to 50 uM after 20 mins by spectrophotometric analysis; type: functional

SMILES	MIC (Bacillus cereus)	MIC [1]	MIC (Staphylococcus aureus)	MIC (Pseudomonas aeruginosa)	MIC (Escherichia coli)	pEC50 [2]	pEC50 [3]	pEC50 [4]	pIC50 (NIH3T3)	MBC (Bacillus cereus)	MBC (Staphylococcus aureus)	MBC (Escherichia coli)	MBC [1]	Activity [5]	MBC (Pseudomonas aeruginosa)	Activity [6]
COc1ccc(OC)c(-c2nc3cc(OC)ccc3[nH]2)c1	100 µM (≈ 28.4 µg/mL)	> 200 µM	6.25 µM (≈ 1.78 µg/mL)	> 200 µM	> 200 µM	< 3.70	< 3.70	< 3.70	< 3.70	200 µM (≈ 56.9 µg/mL)	50 µM (≈ 14.2 µg/mL)	–	–	–	–	–
COc1ccc2[nH]c(-c3ccccc3O)nc2c1	200 µM (≈ 48.1 µg/mL)	> 200 µM	> 200 µM	> 200 µM	100 µM (≈ 24 µg/mL)	< 3.70	3.72	4.06	< 3.70	> 200 µM	–	> 200 µM	–	–	–	–
COc1ccc(-c2nc3cc(OC)ccc3[nH]2)c(OC)c1	> 200 µM	100 µM (≈ 28.4 µg/mL)	6.25 µM (≈ 1.78 µg/mL)	> 200 µM	> 200 µM	< 3.70	< 3.70	< 3.70	< 3.70	–	50 µM (≈ 14.2 µg/mL)	–	200 µM (≈ 56.9 µg/mL)	–	–	–
CC(C)(C)c1cc(O)ccc1O [E319]	–	–	–	–	–	4.44	4.19	< 3.70	–	–	–	–	–	Dose-dependent effect	–	–
O=C(O)c1cn(C2CC2)c2cc(N3CCNCC3)c(F)cc2c1=O [CIPROFLOXACIN]	0.39 µM (≈ 0.129 µg/mL)	0.39 µM (≈ 0.129 µg/mL)	0.39 µM (≈ 0.129 µg/mL)	0.78 µM (≈ 0.258 µg/mL)	0.39 µM (≈ 0.129 µg/mL)	–	–	–	< 3.70	0.39 µM (≈ 0.129 µg/mL)	0.39 µM (≈ 0.129 µg/mL)	0.39 µM (≈ 0.129 µg/mL)	0.39 µM (≈ 0.129 µg/mL)	–	0.78 µM (≈ 0.258 µg/mL)	–
COc1ccc2[nH]c(-c3ccc(O)cc3O)nc2c1	50 µM (≈ 12.8 µg/mL)	100 µM (≈ 25.6 µg/mL)	50 µM (≈ 12.8 µg/mL)	> 200 µM	6.25 µM (≈ 1.6 µg/mL)	3.89	< 3.70	3.72	< 3.70	100 µM (≈ 25.6 µg/mL)	100 µM (≈ 25.6 µg/mL)	100 µM (≈ 25.6 µg/mL)	200 µM (≈ 51.3 µg/mL)	–	–	–
COc1ccc2[nH]c(-c3ccc(OC)c(OC)c3)nc2c1	25 µM (≈ 7.11 µg/mL)	100 µM (≈ 28.4 µg/mL)	50 µM (≈ 14.2 µg/mL)	> 200 µM	> 200 µM	< 3.70	< 3.70	< 3.70	< 3.70	100 µM (≈ 28.4 µg/mL)	200 µM (≈ 56.9 µg/mL)	–	> 200 µM	–	–	–
Oc1cc(O)cc(-c2nc3cc(O)ccc3[nH]2)c1	25 µM (≈ 6.06 µg/mL)	> 200 µM	0.78 µM (≈ 0.189 µg/mL)	> 200 µM	> 200 µM	4.59	< 3.70	< 3.70	< 3.70	25 µM (≈ 6.06 µg/mL)	0.78 µM (≈ 0.189 µg/mL)	–	–	Dose-dependent effect	–	Active
COc1ccc(-c2nc3cc(O)ccc3[nH]2)c(OC)c1	50 µM (≈ 13.5 µg/mL)	> 200 µM	0.39 µM (≈ 0.105 µg/mL)	> 200 µM	12.5 µM (≈ 3.38 µg/mL)	4.49	< 3.70	< 3.70	< 3.70	50 µM (≈ 13.5 µg/mL)	0.39 µM (≈ 0.105 µg/mL)	25 µM (≈ 6.76 µg/mL)	–	Dose-dependent effect	–	Active
COc1cc(OC)cc(-c2nc3cc(OC)ccc3[nH]2)c1	> 200 µM	> 200 µM	> 200 µM	> 200 µM	> 200 µM	< 3.70	< 3.70	< 3.70	< 3.70	–	–	–	–	–	–	–
COc1ccc(-c2nc3cc(OC)ccc3[nH]2)cc1	50 µM (≈ 12.7 µg/mL)	100 µM (≈ 25.4 µg/mL)	25 µM (≈ 6.36 µg/mL)	> 200 µM	6.25 µM (≈ 1.59 µg/mL)	< 3.70	< 3.70	< 3.70	< 3.70	200 µM (≈ 50.9 µg/mL)	200 µM (≈ 50.9 µg/mL)	100 µM (≈ 25.4 µg/mL)	> 200 µM	–	–	–
COc1ccc(O)cc1-c1nc2cc(O)ccc2[nH]1	100 µM (≈ 25.6 µg/mL)	> 200 µM	> 200 µM	> 200 µM	> 200 µM	4.64	< 3.70	< 3.70	< 3.70	> 200 µM	–	–	–	Dose-dependent effect	–	Active
COc1ccc2[nH]c(-c3ccc(O)c(OC)c3)nc2c1	50 µM (≈ 13.5 µg/mL)	> 200 µM	100 µM (≈ 27 µg/mL)	> 200 µM	> 200 µM	4.24	< 3.70	< 3.70	< 3.70	200 µM (≈ 54.1 µg/mL)	200 µM (≈ 54.1 µg/mL)	–	–	–	–	–

Now from value to molecule, other results behind:

MIC (Bacillus cereus)	MIC [1]	MIC (Staphylococcus aureus)	MIC (Pseudomonas aeruginosa)	MIC (Escherichia coli)	pEC50 [2]	pEC50 [3]	pEC50 [4]	SMILES	pIC50 (NIH3T3)	MBC (Bacillus cereus)	MBC (Staphylococcus aureus)	MBC (Escherichia coli)	MBC [1]	Activity [5]	MBC (Pseudomonas aeruginosa)	Activity [6]
50 µM (≈ 10.5 µg/mL)	> 200 µM	0.39 µM (≈ 0.082 µg/mL)	> 200 µM	12.5 µM (≈ 2.63 µg/mL)	< 3.70	< 3.70	< 3.70	Oc1cccc(-c2nc3ccccc3[nH]2)c1	< 3.70	200 µM (≈ 42 µg/mL)	0.78 µM (≈ 0.164 µg/mL)	100 µM (≈ 21 µg/mL)	–	–	–	–
50 µM (≈ 11.2 µg/mL)	100 µM (≈ 22.4 µg/mL)	1.56 µM (≈ 0.35 µg/mL)	> 200 µM	12.5 µM (≈ 2.8 µg/mL)	< 3.70	< 3.70	< 3.70	COc1ccc(-c2nc3ccccc3[nH]2)cc1	< 3.70	100 µM (≈ 22.4 µg/mL)	1.56 µM (≈ 0.35 µg/mL)	50 µM (≈ 11.2 µg/mL)	100 µM (≈ 22.4 µg/mL)	–	–	–
25 µM (≈ 5.66 µg/mL)	100 µM (≈ 22.6 µg/mL)	1.56 µM (≈ 0.353 µg/mL)	> 200 µM	6.25 µM (≈ 1.41 µg/mL)	4.52	3.91	3.77	Oc1ccc2[nH]c(-c3ccccc3O)nc2c1	< 3.70	25 µM (≈ 5.66 µg/mL)	1.56 µM (≈ 0.353 µg/mL)	25 µM (≈ 5.66 µg/mL)	> 200 µM	Dose-dependent effect	–	Active
> 200 µM	> 200 µM	12.5 µM (≈ 2.63 µg/mL)	> 200 µM	25 µM (≈ 5.26 µg/mL)	< 3.70	< 3.70	< 3.70	Oc1ccc(-c2nc3ccccc3[nH]2)cc1	< 3.70	–	50 µM (≈ 10.5 µg/mL)	100 µM (≈ 21 µg/mL)	–	–	–	–
25 µM (≈ 6.01 µg/mL)	> 200 µM	100 µM (≈ 24 µg/mL)	> 200 µM	12.5 µM (≈ 3 µg/mL)	< 3.70	< 3.70	< 3.70	COc1ccc2[nH]c(-c3cccc(O)c3)nc2c1	< 3.70	200 µM (≈ 48.1 µg/mL)	200 µM (≈ 48.1 µg/mL)	100 µM (≈ 24 µg/mL)	–	–	–	–
> 200 µM	> 200 µM	100 µM (≈ 19.4 µg/mL)	> 200 µM	6.25 µM (≈ 1.21 µg/mL)	< 3.70	< 3.70	< 3.70	c1ccc(-c2nc3ccccc3[nH]2)cc1	< 3.70	–	> 200 µM	100 µM (≈ 19.4 µg/mL)	–	–	–	–
50 µM (≈ 10.5 µg/mL)	> 200 µM	1.56 µM (≈ 0.328 µg/mL)	> 200 µM	100 µM (≈ 21 µg/mL)	4.38	< 3.70	< 3.70	Oc1ccc2[nH]c(-c3ccccc3)nc2c1	< 3.70	100 µM (≈ 21 µg/mL)	1.56 µM (≈ 0.328 µg/mL)	> 200 µM	–	Dose-dependent effect	–	Active
25 µM (≈ 5.66 µg/mL)	> 200 µM	1.56 µM (≈ 0.353 µg/mL)	> 200 µM	100 µM (≈ 22.6 µg/mL)	4.40	< 3.70	< 3.70	Oc1cccc(-c2nc3cc(O)ccc3[nH]2)c1	< 3.70	50 µM (≈ 11.3 µg/mL)	1.56 µM (≈ 0.353 µg/mL)	> 200 µM	–	Dose-dependent effect	–	Active
50 µM (≈ 11.3 µg/mL)	> 200 µM	1.56 µM (≈ 0.353 µg/mL)	> 200 µM	> 200 µM	4.47	3.80	< 3.70	Oc1ccc(-c2nc3cc(O)ccc3[nH]2)cc1	< 3.70	50 µM (≈ 11.3 µg/mL)	1.56 µM (≈ 0.353 µg/mL)	–	–	Dose-dependent effect	–	Active
50 µM (≈ 11.2 µg/mL)	> 200 µM	> 200 µM	> 200 µM	25 µM (≈ 5.61 µg/mL)	< 3.70	< 3.70	< 3.70	COc1ccc2[nH]c(-c3ccccc3)nc2c1	< 3.70	200 µM (≈ 44.9 µg/mL)	–	100 µM (≈ 22.4 µg/mL)	–	–	–	–
> 200 µM	> 200 µM	> 200 µM	> 200 µM	25 µM (≈ 5.26 µg/mL)	< 3.70	< 3.70	3.91	Oc1ccccc1-c1nc2ccccc2[nH]1	< 3.70	–	–	100 µM (≈ 21 µg/mL)	–	–	–	–
100 µM (≈ 24.2 µg/mL)	> 200 µM	> 200 µM	> 200 µM	> 200 µM	4.48	4.11	< 3.70	Oc1ccc2[nH]c(-c3ccc(O)c(O)c3)nc2c1	< 3.70	> 200 µM	–	–	–	Dose-dependent effect	–	Active
50 µM (≈ 12 µg/mL)	> 200 µM	100 µM (≈ 24 µg/mL)	> 200 µM	12.5 µM (≈ 3 µg/mL)	< 3.70	< 3.70	< 3.70	COc1ccc2[nH]c(-c3ccc(O)cc3)nc2c1	< 3.70	200 µM (≈ 48.1 µg/mL)	200 µM (≈ 48.1 µg/mL)	100 µM (≈ 24 µg/mL)	–	–	–	–
